The results in this text go back to ChEMBL document CHEMBL3272033, “Physicochemical and pharmacological studies of some 8-substituted decahydroisoquinolines” (J Med Chem, 1976).

SMILES strings stand for the structures.

A short description of data set [1]: Therapeutic index, ratio of LD50 for toxicity to ED50 for antiarrhythmic activity in ip dosed Swiss-Webster albino mouse. Type of data set: organism-based, Heart. The note with it: in vivo, read-out: Ratio LD50/ED50.
Data set [2] in a line: Effect on transmembrane action potential in dog purkinje cells assessed as change in activation time at 10 mg/l after 20 mins in presence of 5.4 mM/l K+ relative to control. Type of data set: functional, Canis lupus familiaris. In a few lines:
(§1)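 Canine Purkinje false-tendon preparations from pentobarbital-anesthetized dogs, in oxygenated Tyrode at 37 °C with KCl 2.7 or 5.4 mM. Compound given by bolus to the final bath concentration. TMAP recorded by intracellular glass microelectrode before dosing and 2–20 min after. ARV of phase 0 (V/s) and activation time (ms) expressed as % change from control at 20 min. Two preparations per compound.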

Data set [3] concerns Heart. Description: Antiarrhythmic activity in Hartley guinea pig atria assessed as change in spontaneous rate at 55.0 uM/l after 5 mins. It counts as functional, Cavia porcellus. In a few lines: (§2)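 Spontaneously beating isolated atria held under initial tension; bath fluid changed every 10 min; stabilised about 1 h. Maximum driving rate found with 1-ms square pulses at 50% above threshold voltage, 10 s every 30 s; the frequency just before failure of following is the MDR. Control is the mean of two determinations. Spontaneous rate recorded by tachograph. Values are % change from control at peak response, generally 5–30 min.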

Data set [4] in a line: Effect on transmembrane action potential in dog purkinje cells assessed as change in amplitude at 10 mg/l after 20 mins in presence of 5.4 mM/l K+ relative to control. Type of data set: functional, Canis lupus familiaris. The essentials:
(§3)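 Purkinje false tendons with attached myocardium came from adult dogs (10–15 kg) anesthetized with pentobarbital 30 mg/kg iv. Tissue was bathed in Tyrode (KCl 2.7 or 5.4 mM) gassed with 95% O2-5% CO2 at 37 °C and impaled with glass microelectrodes. Compound was given as a bolus to the final bath concentration, with records at 2–20 min. Two preparations per compound; % change from control at 20 min.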

Data set [5] can be described thus: Effect on transmembrane action potential in dog purkinje cells assessed as average rising velocity at 20 mg/l after 20 mins in presence of 5.4 mM/l K+ relative to control. Type of data set: functional, Canis lupus familiaris. The essentials:
as §1

The subject of data set [6] is Mus musculus. Description: Toxicity in ip dosed Swiss-Webster albino mouse. As to conditions: in vivo. Type of data set: organism-based.
For data set [7], the species on record is Homo sapiens. Description: Drug absorption in buccal cavity in human at pH 7.50 after 5 mins by UV spectrometry. Type of data set: ADME, organism-based. As to conditions: in vivo, other, pH 7.5, 5 min. In a few lines:
(§4)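 3 mg compound in 25 ml buffer (0.1 M phosphate pH 5.50 or 7.50; tetraborate pH 9.30) swished in the mouth for 5 min, expelled, and combined with a 10 ml water rinse. Made up to 50 ml; aliquot basified to pH 10 and ether-extracted, then back-extracted into 0.1 N HCl. UV absorbance read at λmax against Beer's law plots; the unrecovered fraction is taken as % absorbed. One to three subjects.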

The nature of data set [8]: Effect on transmembrane action potential in dog purkinje cells assessed as average rising velocity at 10 mg/l after 20 mins in presence of 5.4 mM/l K+ relative to control. It counts as functional, Canis lupus familiaris. In a few lines: as §1
Data set [9] can be described thus: Effect on transmembrane action potential in dog purkinje cells assessed as change in amplitude at 10 mg/l after 20 mins in presence of 2.7 mM/l K+ relative to control. Type of data set: functional, Canis lupus familiaris. In a few lines:
as §3

Data set [10] is filed under the species Homo sapiens. Description: Drug absorption in buccal cavity in human at pH 9.3 after 5 mins by UV spectrometry. It counts as ADME, organism-based. The note with it: in vivo, other, pH 9.3, 5 min. The essentials:
as §4

The subject of data set [11] is Heart. Briefly: Antiarrhythmic activity in Hartley guinea pig atria assessed as change in maximum driving rate at 55.0 uM/l after 5 mins. Type of data set: functional, Cavia porcellus. In a few lines: as §2
The nature of data set [12]: Effect on transmembrane action potential in dog purkinje cells assessed as average rising velocity at 10 mg/l after 20 mins in presence of 2.7 mM/l K+ relative to control. Type of data set: functional, Canis lupus familiaris. In a few lines: as §1
The nature of data set [13]: Effect on transmembrane action potential in dog purkinje cells assessed as average rising velocity at 20 mg/l after 20 mins in presence of 2.7 mM/l K+ relative to control. Type of data set: functional, Canis lupus familiaris. The essentials:
as §1

The test system of data set [14] is Homo sapiens. Description: Toxicity in human assessed as numbness at 5 x 10' -5 M administered topically to buccal cavity measured up to 15 to 20 mins. Type of data set: organism-based. As to conditions: in vivo, topical_or_ocular, 50 µM.
The test system of data set [15] is Mus musculus. Description: Antiarrhythmic activity in ip dosed Swiss-Webster albino mouse assessed as prevention of chloroform-induced ventricular fibrillation. It counts as functional, Heart.
Data set [16] can be described thus: Dissociation constant, pKa of the compound in 0.01 M potassium hydrogen phthalate. It counts as physicochemical. The essentials: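 pKa by potentiometric titration with 0.01 M potassium hydrogen phthalate in a thermostated vessel, stirred, under nitrogen bubbling, using glass and calomel electrodes. pKa is the mean pH at half-neutralization from four titrations. Endpoints were taken from parallel tangents on either side of the inflection.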

Data set [17] is filed under the species Homo sapiens. Briefly: Drug absorption in buccal cavity in human at pH 5.50 after 5 mins by UV spectrometry. Type of data set: ADME, organism-based. The note with it: in vivo, other, pH 5.5, 5 min. The essentials: as §4
Data set [18] can be described thus: Effect on transmembrane action potential in dog purkinje cells assessed as change in activation time at 20 mg/l after 20 mins in presence of 5.4 mM/l K+ relative to control. Type of data set: functional, Canis lupus familiaris. The essentials: as §1
A short description of data set [19]: Effect on transmembrane action potential in dog purkinje cells assessed as change in activation time at 10 mg/l after 20 mins in presence of 2.7 mM/l K+ relative to control. It counts as functional, Canis lupus familiaris. In a few lines:
as §1

A short description of data set [20]: Effect on transmembrane action potential in dog purkinje cells assessed as change in activation time at 20 mg/l after 20 mins in presence of 2.7 mM/l K+ relative to control. It counts as functional, Canis lupus familiaris. In a few lines: as §1
Data set [21] can be described thus: Effect on transmembrane action potential in dog purkinje cells assessed as change in amplitude at 20 mg/l after 20 mins in presence of 2.7 mM/l K+ relative to control. Type of data set: functional, Canis lupus familiaris. In a few lines:
as §3

The nature of data set [22]: Effect on transmembrane action potential in dog purkinje cells assessed as change in amplitude at 20 mg/l after 20 mins in presence of 5.4 mM/l K+ relative to control. It counts as functional, Canis lupus familiaris. The essentials: as §3
The subject of data set [23] is Heart. Description: Antiarrhythmic activity in Hartley guinea pig atria assessed as change in spontaneous rate at 55.2 uM/l after 5 mins. It counts as functional, Cavia porcellus. The essentials: as §2
Data set [24] in a line: Effect on transmembrane action potential in dog purkinje cells assessed as change in amplitude at 40 mg/l after 20 mins in presence of 5.4 mM/l K+ relative to control. Type of data set: functional, Canis lupus familiaris. In a few lines:
as §3

Data set [25] can be described thus: Effect on transmembrane action potential in dog purkinje cells assessed as change in activation time at 25 mg/l after 20 mins in presence of 2.7 mM/l K+ relative to control. It counts as functional, Canis lupus familiaris. In a few lines: as §1
A short description of data set [26]: Effect on transmembrane action potential in dog purkinje cells assessed as average rising velocity at 40 mg/l after 20 mins in presence of 5.4 mM/l K+ relative to control. Type of data set: functional, Canis lupus familiaris. In a few lines: as §1
A short description of data set [27]: Effect on transmembrane action potential in dog purkinje cells assessed as average rising velocity at 50 mg/l after 20 mins in presence of 2.7 mM/l K+ relative to control. Type of data set: functional, Canis lupus familiaris. In a few lines:
as §1

The subject of data set [28] is Heart. Description: Antiarrhythmic activity in Hartley guinea pig atria assessed as change in maximum driving rate at 55.2 uM/l after 5 mins. Type of data set: functional, Cavia porcellus. The essentials: as §2
Data set [29] can be described thus: Effect on transmembrane action potential in dog purkinje cells assessed as change in amplitude at 25 mg/l after 20 mins in presence of 2.7 mM/l K+ relative to control. It counts as functional, Canis lupus familiaris. In a few lines: as §3
The nature of data set [30]: Effect on transmembrane action potential in dog purkinje cells assessed as change in activation time at 40 mg/l after 20 mins in presence of 5.4 mM/l K+ relative to control. Type of data set: functional, Canis lupus familiaris. In a few lines:
as §3

Data set [31] is described as follows: Effect on transmembrane action potential in dog purkinje cells assessed as average rising velocity at 25 mg/l after 20 mins in presence of 2.7 mM/l K+ relative to control. It counts as functional, Canis lupus familiaris. In a few lines: as §1
Data set [32] is described as follows: Effect on transmembrane action potential in dog purkinje cells assessed as change in amplitude at 50 mg/l after 20 mins in presence of 2.7 mM/l K+ relative to control. It counts as functional, Canis lupus familiaris. In a few lines: as §3
Data set [33] is described as follows: Effect on transmembrane action potential in dog purkinje cells assessed as change in activation time at 50 mg/l after 20 mins in presence of 2.7 mM/l K+ relative to control. Type of data set: functional, Canis lupus familiaris. The essentials: as §3
Data set [34] can be described thus: Effect on transmembrane action potential in dog purkinje cells assessed as average rising velocity at 30 mg/l after 20 mins in presence of 2.7 mM/l K+ relative to control. It counts as functional, Canis lupus familiaris. In a few lines: as §1
Data set [35] is described as follows: Effect on transmembrane action potential in dog purkinje cells assessed as change in amplitude at 30 mg/l after 20 mins in presence of 2.7 mM/l K+ relative to control. It counts as functional, Canis lupus familiaris. The essentials: as §3
Data set [36] relates to Heart. Description: Antiarrhythmic activity in Hartley guinea pig atria assessed as change in spontaneous rate at 58.6 uM/l after 5 mins. Type of data set: functional, Cavia porcellus. The essentials: as §2
Data set [37] has as its system Heart. Description: Antiarrhythmic activity in Hartley guinea pig atria assessed as change in maximum driving rate at 58.6 uM/l after 5 mins. It counts as functional, Cavia porcellus. In a few lines:
as §2

Data set [38] in a line: Effect on transmembrane action potential in dog purkinje cells assessed as change in activation time at 30 mg/l after 20 mins in presence of 2.7 mM/l K+ relative to control. Type of data set: functional, Canis lupus familiaris. In a few lines:
as §1

Turning to `COc1cc(C(=O)O[C@@H]2CCC[C@@H]3CCN(C)C[C@H]32)cc(OC)c1OC` (mixture of isomers), the selectivity ratio in data set [1] came to 4.5. The Activity in data set [2] was 530%; in data set [3] it was -42.4%; in data set [4], -7%; in data set [5] it was -71%; in [8], -50%; in data set [9], -12%. Besides, the Activity is given as -54.5% in data set [11]; -6% in [12]; -58% in data set [13]; “Toxic” in data set [14]; 300% in [18]; 131% in data set [19]. Also, the Activity is recorded as 389% in [20], -15% in data set [21] and -17% in data set [22]. Also, the LD50 in [6] was found to be 338. Moreover, the Drug absorption in [7] amounted to 19.7%; in [10] it was 69.5%; in data set [17], 17.1%. For the same compound, in [15], the ED50 was determined as 74 µmol/kg. The same compound yielded a pKa in data set [16] of 8.82.
Take `COc1cc(C(=O)N[C@@H]2CCC[C@@H]3CCN(C)C[C@H]32)cc(OC)c1OC` (mixture of isomers): the selectivity ratio in data set [1] came out at 6.7. In addition, the Activity is on record as -14.4% in data set [23]; -4% in data set [2]; -6% in data set [24]; 0% in [4]; -29% in data set [5]; 23% in data set [25]. Further, the Activity in data set [8] is -24%; in data set [9] it was 0%; in data set [26], -50%; in data set [27], -44%; in data set [12], -9%; in data set [28], -13.3%. Also, the Activity in [29] is recorded as -2%; in data set [18], -1%; in data set [30] it was -1%; in [31], -19%; in data set [19] it was 2%; in [32], -8%. For the same compound, the Activity is 105% in [33] and 0% in data set [22]. The compound further had an LD50 in data set [6] of 835. For the same compound, the Drug absorption amounted to 18.1% in data set [7], 31.1% in [10] and 5.5% in data set [17]. Further, in data set [15], the median effective dose (ED50) turned out to be 124 µmol/kg. For the same compound, the pKa in data set [16] is 8.75.
On to `CN1CC[C@H]2CCC[C@@H](NC(=O)c3ccc(Cl)c(Cl)c3)[C@@H]2C1` (mixture of isomers), for which the selectivity ratio in [1] stood at 12.7. For the same compound, the Activity is -72% in data set [34]; 18% in [2]; -23% in data set [35]; -41.2% in data set [36]; -11% in [4]; -58% in data set [5]. The Activity is recorded as -45% in data set [37]; -30% in data set [8]; 81% in [38]; 42% in [18]; -5% in data set [22]. For the same compound, the LD50 in data set [6] came out at 1304. The Drug absorption was found to be 25.7% in data set [7], 59.3% in data set [10] and 20.5% in [17]. Also, in data set [15], the ED50 amounted to 104 µmol/kg.
